# Screening data (PubChem)
# HSP90 refold inh: blocks HSP90-mediated luciferase refolding in reticulocyte lysate. Rabbit reticulocyte lysate, luciferase refolding luminescence, 3 h. inhibition, % at 5.6 µM. 290,000 compounds, 0.91% hits. AID 1789;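 active = inhibition above the screen-wide mean plus 3 SD, computed separately per campaign, cut at about 16% in these data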;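 also: 0% = DMSO wells and 100% = 60 µM geldanamycin wells; inhibitors lower the luminescence because luciferase stays unfolded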
# SENP7 block: blocks the human protease SENP7; 330,000 compounds, 1.5% hits; inhibition, % at 5 µM; recombinant SENP7, Z-RLRGG-aminoluciferin luminescence, 40 min;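 active = inhibition above about 50% at the single test dose, limit read from the data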;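 also: plate controls were DMSO with enzyme for no effect and no enzyme buffer wells for full effect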
# Target sequence (Q9BQF6 706-1050 limits assumed): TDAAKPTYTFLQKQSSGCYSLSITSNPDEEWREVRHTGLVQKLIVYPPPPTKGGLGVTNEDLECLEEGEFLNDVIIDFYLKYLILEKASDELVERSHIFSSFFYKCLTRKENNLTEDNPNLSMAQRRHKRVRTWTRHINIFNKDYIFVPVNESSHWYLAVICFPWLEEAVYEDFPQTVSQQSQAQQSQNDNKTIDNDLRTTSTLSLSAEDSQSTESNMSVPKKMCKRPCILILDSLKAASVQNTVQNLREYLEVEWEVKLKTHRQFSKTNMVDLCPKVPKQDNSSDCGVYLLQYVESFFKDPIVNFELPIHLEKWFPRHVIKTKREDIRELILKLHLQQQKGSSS
# SENP8 block-1: inhibitors of human SENP8 protease | recombinant SENP8, Nedd8 substrate fluorescence | 360,000 compounds, 0.64% hits | Q96LD8 | inhibition, % at 20 µM; in the data active = inhibition mostly above about 40%, no sharp cut-off; inactive = mostly below about 27%
# Target sequence (Q96LD8 whole entry, looked up): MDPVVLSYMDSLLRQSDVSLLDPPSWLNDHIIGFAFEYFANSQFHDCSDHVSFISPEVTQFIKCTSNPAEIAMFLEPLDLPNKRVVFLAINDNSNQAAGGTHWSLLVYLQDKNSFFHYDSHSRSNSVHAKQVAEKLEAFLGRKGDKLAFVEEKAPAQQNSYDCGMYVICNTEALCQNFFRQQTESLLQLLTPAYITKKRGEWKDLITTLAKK
# SENP8 block-2: blocks the human protease SENP8; Q96LD8; 330,000 compounds, 1.2% hits; inhibition, % at 10 µM; AID 2540; purified SENP8, Z-RLRGG-aminoluciferin cleavage, luminescence; in the data active = inhibition above about 50%
# SENP1 inh: inhibitors of human SENP1 SUMO protease catalytic domain; Q9P0U3; inhibition, % at 10 µM; recombinant SENP1 catalytic domain, CyPet-SUMO1-YPet FRET cleavage; 360,000 compounds, 0.21% hits; AID 624204;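 active = inhibition at least 30% at 10 µM, raw YFP signal under a set limit, fluorescence ratio 0.5 to 1.5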;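 also: 0% = enzyme with DMSO and 100% = no enzyme wells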
#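 Controls: no-enzyme wells low, DMSO-plus-enzyme wells high control. Test system: human recombinant His6-tagged SENP1 catalytic domain enzyme. Reagent: SFCypet-SUMO1-SFYpet FRET protein substrate, 25 nM final. Doses: one dose per compound, 10 µM, 0.5% DMSO. Detection: FRET, CFP and YFP emission. Timing: 50 min reaction at room temperature.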
# SENP6 inh: SENP6 protease inhibition; Recombinant SENP6 catalytic domain, aminoluciferin luminescence; inhibition, % at 10 µM; 330,000 compounds, 1.8% hits; AID 2599;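 active = inhibition above about 50% at the single tested dose, limit read from the data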;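 also: plate controls were DMSO wells with enzyme for no effect and DMSO wells lacking enzyme for full effect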
# Starred values were filed as active, the others as inactive; i = inactive; . = no result given. The list is not random: actives were taken first. Their share in the collection is about 2.9%.
SMILES,HSP90 refold inh,SENP7 block,SENP8 block-1,SENP8 block-2,SENP1 inh,SENP6 inh
C[C@@](Cc1ccc(O)c(O)c1)(NN)C(=O)O,3,.,39*,.,1,.
CCC(C)Sc1ccc([C@@H]2[C@@H]3C(=O)N(C)C(=O)[C@@H]3[C@]3(C(=O)OC)CCCCN23)cc1 (some centres undefined),.,11,6,7,1,3
O=C1N/C(=N/Nc2ccccc2)S/C1=C\c1ccccc1,1,-3,20,-6,105*,27
COc1ccccc1C(=O)Nc1nnc(-c2ccco2)s1,4,-9,-329,-6,2,-24
O=C(NCc1ccc(F)cc1F)[C@@H]1CCCN1C(=O)[C@@H]1CCCN1C(=O)c1cccs1,.,.,18,.,1,.
C#CCOCCOCCOCCNc1nc(N2CCN(C(=O)C(Cc3cc4ccccc4[nH]3)n3cc(C(N)Cc4ccc(O)cc4)nn3)CC2)nc(N2CCN(C(=O)C(Cc3cc4ccccc4[nH]3)n3cc(C(N)Cc4ccc(O)cc4)nn3)CC2)n1 (centres undefined),23*,.,.,.,.,.
COc1ccc2c(c1)oc(=O)c1ccccc12,2,-9,-1,2,-1,-5
CCNC(=S)NS(=O)(=O)c1ccccc1,4,3,42*,2,2,7
O=C(Cn1nnc(-c2ccccc2)n1)N/N=C/c1cccc([N+](=O)[O-])c1O,-1,5,27*,6,5,-7
[O-]/[N+](=C\C=C\c1ccccc1)c1ccccc1,2,-1,-2,57*,-4,73*
O=C(NCCc1ccccc1)C(=O)NCC1OCCCN1S(=O)(=O)c1cc(F)ccc1F (centres undefined),16*,-10,4,-11,-3,-18
Cc1nc(-c2ccc(Br)cc2)ccc1C(=O)O,1,20,14,30,0,75*
CCN(CC)c1ccc(/C=C/c2nc3ccccc3s2)cc1,67*,95*,.,94*,.,86*
O=C(O/N=C(\c1ccccc1)c1ccncc1)c1ccccc1Cl,5,-1,7,-13,3,-38
Cc1ccccc1NC1=C(C(=O)c2ccccc2)N(C)S(=O)(=O)c2ccccc21,4,5,43*,1,22,-11
Cn1nccc1C(=O)N/N=C/c1cccnc1,3,9,15,61*,0,-13
Cc1ccccc1NC(=O)c1sc(Cl)nc1C,-3,2,16,2,2,-13
Cc1ccccc1C(=O)Nc1ccc(C(=O)N/N=C/c2ccc(O)cc2)cc1,-6,-7,-177,-13,2,-30
CCC(N=c1cc(-c2ccc(OC)cc2)oc2ccc(C)cc12)C(=O)O (centres undefined),3,14,-414,17,-26,52*
O=C(COC(=O)C1CC1)Nc1ccc(N=Nc2ccccc2)cc1,3,-2,43*,-28,1,-13
Cc1ccc(NC2=C(NC(=O)c3ccccc3)C(=O)c3ccccc3C2=O)cc1Cl,8,5,62*,15,-1,35
Oc1ccc(NCc2ccccc2OCc2ccccc2)cc1,1,12,62*,-4,1,50
Oc1ccc(/C=N/Nc2cc(N3CCOCC3)nc(N3CCOCC3)n2)cc1O,-5,14,-98,-1,-7,24
O=C(Nc1cccc(Cl)c1)c1cc(N=Nc2ccc([N+](=O)[O-])cc2Cl)ccc1O,-2,7,43*,14,4,-1
CCOc1cc(-c2noc(-c3cccnc3)n2)ccc1OC,-4,4,4,-3,-4,-18
SMILES,HSP90 refold inh,SENP7 block,SENP8 block-1,SENP8 block-2,SENP1 inh,SENP6 inh
CCc1ccccc1NC(=O)COc1ccc2c(c1)OCO2,1,1,11,-7,1,-10
COc1cc([N+](=O)[O-])cc(/C=N/NC(=O)C(C)Nc2ccccc2C)c1O (centres undefined),-1,-8,41*,1,-4,3
COC(=O)c1sccc1NC(=O)/C=C/c1ccc(Cl)cc1,3,95*,-40,58*,3,74*
CCCN1CCC(=O)NC1=S,.,.,2,.,4,.
Cc1c2cc(O)c(=O)cc-2oc2cc(O)c(O)cc12,3,2,-166,8,-14,16
COc1ccc(/C=C2\SC(=S)N(CC(=O)N3CCN(C)CC3)C2=O)cc1,5,-6,31,-13,-34,-33
COc1cc(Br)cc(/C=C/c2ccc3cccc(O)c3n2)c1O,1,-12,-35,-20,67*,8
O=C(Nc1ccc(S(=O)(=O)Nc2cnc3ccccc3n2)cc1)c1cc(F)c(F)cc1Cl,-4,-4,-294,-2,1,7
CC(=O)c1c(C)[nH]c(C(=O)OC(C)C(=O)NC2CCCCC2)c1C (centres undefined),.,.,24,.,0,.
CCOc1ccc2nc(NC(=O)Nc3ccccc3)sc2c1,2,36,11,-7,-1,-3
O=C(N/N=C/c1cccnc1)c1ccc(NC(=O)c2cccc(Cl)c2)cc1,-2,-9,5,0,-4,-8
CC(=O)N1CCc2cc(N=NC3=C(O)CCCC3=O)ccc21,-7,-2,20,-1,47*,-4
CC(C)CN1C(=O)CSCC1(C)C(=O)Nc1ccc2c(c1)OCCO2 (centres undefined),.,.,17,.,3,.
Cc1nonc1C(=O)N/N=C/c1ccc(O)c(O)c1,-1,99*,15,96*,3,97*
Cc1nc(SCC(=O)Nc2nc3ccccc3s2)c(C#N)c(C)c1C,68*,6,0,0,-53,-4
COc1ccc(OC)c(CCNC(=O)c2ccc3c(c2)N(Cc2ccc(F)cc2)CCS3)c1,0,6,-365,-10,0,-8
COc1ccc(-c2nn(-c3ccccc3)cc2/C=N/Nc2ccc(Cl)c(C(=O)O)c2)cc1OC,17*,-10,-359,-5,-1,-8
COc1ccc(-c2ccc(/C=C3\C(=O)N(c4ccccc4)N=C3c3ccccc3)o2)c([N+](=O)[O-])c1,3,3,46*,4,0,-8
CC(=O)OCCn1c2nc(=O)[nH]c(=O)c-2nc2cc(C)c(C)cc21,20*,22,16,17,-27,28
CC1=NN(c2ccccc2)C(=O)/C1=C\c1cc(C)n(-c2cccnc2)c1C,2,-4,42*,3,3,-6
CC1=C(C(=O)N(C(C)C)C(C)C)CC(CC(=O)NC2CCCC2)C(=O)N1Cc1ccc(C(C)(C)C)cc1 (centres undefined),.,.,16,.,1,.
CCCOC(=O)c1ccc(-c2ccc(C=O)o2)cc1,36*,-17,-13,-15,-1,-14
CSc1ncccc1C(=O)Nc1nc2ccc(Oc3ccccc3)cc2s1,0,95*,-159,90*,-1,94*
CC(C)Oc1ccc2ccccc2c1CNC[C@H]1O[C@@H](n2cnc(C(N)=O)n2)[C@H](O)[C@@H]1O,.,.,0,.,-1,.
CCC(=O)c1coc2ccc(O)cc12,4,-12,-19,-8,1,9
